Screening data: PubChem BioAssay, several laboratories
Myeloid diff 2: induction of myeloid progenitor differentiation, primary screen, cell-based, flow cytometry, MLPCN library; ER-HoxA9 myeloid progenitors, lysozyme-GFP differentiation; calls only at 10 µM; actives 1% (n = 360,000); AID 624256, 2012;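 active = normalized GFP-positive differentiation at or above the plate's own cutoff, the solvent-only control mean plus 3 SD; inconclusive = no clear call, values can overlap the other calls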;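 also: cells exposed to compound for four days before flow analysis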
core dimer inh: inhibitors of HCV core protein dimerization, primary screen, biochemical, TR-FRET, high-throughput; actives 0.33% (n = 300,000); inhibition, % at 5 µM; TR-FRET GST/Flag-core106 dimerization, 1536-well; AID 1899, 2009;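 active = inhibition above the mean of all tested compounds plus 3 SD, set per screening campaign, cut at about 45% in these data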
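Assay system – GST-tagged and Flag-tagged HCV core protein residues 1-106 · Quantity – core106 proteins, GST 13.5 nM and Flag 17 nM · Benchmarks – unlabelled core106 and no-GST-core106 wells · Read-out basis – percent inhibition of core106 dimerization signal · Detection – time-resolved FRET, ex 340 nm, em 617 and 671 nm · Schedule – 4 h at 22.5 °C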
NadD inh: inhibitors of S. aureus NadD, primary screen, biochemical, colorimetric, uHTS; AID 602399, 2012; inhibition, % at 20 µM; actives 0.78% (n = 360,000); purified NadD enzyme, colorimetric absorbance read-out; Nicotinate-nucleotide adenylyltransferase NadD (Staphylococcus aureus N315); in the data active = inhibition above about 26%
PP1 inh: PP1-alpha phosphatase inhibitors, primary screen, counter-screen for PP5 inhibitor project, biochemical, fluorescence, OMFP substrate, single point | Serine/threonine-protein phosphatase PP1-alpha catalytic subunit (Homo sapiens), P62136 | purified PP1alpha | inhibition, % at 6.7 µM | actives 0.9% (n = 320,000) | AID 2235, 2010;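 active = inhibition above the mean inhibition of all tested compounds plus 3 SD, computed separately for each screening campaign, cut at about 15% in these data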
CTSL1 counter: Fasciola hepatica cathepsin L1 inhibitors, primary screen, counter-screen for PFM18AAP inhibitor project, biochemical, QFRET, fluorogenic peptide substrate; recombinant F. hepatica cathepsin L1, Z-Leu-Arg-MCA fluorescence; inhibition, % at 5.96 µM; actives 0.49% (n = 300,000); AID 1906, 2009;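 active = inhibition above the mean of all tested compounds plus 3 SD, set per screening campaign, cut at about 17% in these data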
PP5 inh: PP5 phosphatase inhibitors, primary screen, biochemical, fluorescence; Serine/threonine-protein phosphatase 5 (Homo sapiens), P53041; inhibition, % at 6.7 µM; purified PP5c, OMFP substrate fluorescence; actives 0.18% (n = 320,000);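 active = inhibition above the campaign's mean inhibition across all tested compounds plus 3 SD, cut at about 9.5% in these data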
Target sequence (P53041 whole entry, looked up): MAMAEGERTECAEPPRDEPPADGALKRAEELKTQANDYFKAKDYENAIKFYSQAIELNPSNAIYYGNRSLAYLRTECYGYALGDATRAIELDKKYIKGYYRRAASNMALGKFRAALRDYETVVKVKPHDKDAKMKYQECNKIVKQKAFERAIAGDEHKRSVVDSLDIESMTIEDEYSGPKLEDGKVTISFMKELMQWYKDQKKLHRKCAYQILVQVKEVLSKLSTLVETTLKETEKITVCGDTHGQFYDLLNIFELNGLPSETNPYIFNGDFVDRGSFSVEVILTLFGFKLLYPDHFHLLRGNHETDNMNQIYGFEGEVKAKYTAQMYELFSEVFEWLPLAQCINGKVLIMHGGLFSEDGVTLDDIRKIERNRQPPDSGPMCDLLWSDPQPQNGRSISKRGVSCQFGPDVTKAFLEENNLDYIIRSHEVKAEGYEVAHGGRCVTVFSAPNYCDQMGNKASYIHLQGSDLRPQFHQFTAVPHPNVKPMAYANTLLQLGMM
Of the large screens only hits and unclear results are named; the others gave an inactive call. Rows were chosen to be rich in hits. Some 3.1% of all compounds tested hit in one or more screens of this group.

O=C(CN1c2cccc3cccc(c23)S1(=O)=O)N1CCCCC1	none (no result: core dimer inh, PP1 inh, CTSL1 counter, PP5 inh)
COc1ccc(C2=Nc3cccc4cccc(c34)N2)cc1	none
COc1ccccc1N1CCN(CCN2C(=O)C3CCCN3C2=O)CC1 (centres undefined)	none
Cc1ccc(-n2ncc3c(=O)n(CC(=O)N4CCN(C(=O)c5ccco5)CC4)cnc32)cc1	none (no result: core dimer inh, CTSL1 counter)
Cc1cc(C)c(S(=O)(=O)N2CCOC2CNC(=O)C(=O)NCCc2ccc(S(N)(=O)=O)cc2)c(C)c1 (centres undefined)	core dimer inh 50
C=CCn1c(O)c(N=NC(=S)Nc2ccccc2F)c2cc(S(=O)(=O)N3CCOCC3)ccc21	NadD inh 38
O=C(CCCN1C(=O)/C(=C/c2cccs2)SC1=S)NNC(=O)c1ccncc1	none
CC1CCC/C(=C\Nc2ccc(O)cc2)C1=O (centres undefined)	Myeloid diff 2 active
CCOC(=O)C(C)(C)Oc1ccc(Cl)cc1	none
CN1CCCC1CCNc1ccc2sc3ccccc3c(=O)c2c1 (centres undefined)	Myeloid diff 2 active
Cn1c(=O)c(C(=O)c2ccccc2)nc2ccccc21	none
COc1cccc(C(=O)/C=C/Nc2ccc(S(=O)(=O)Nc3cc(OC)nc(OC)n3)cc2)c1	none
COc1ccc(CN(CCC(c2ccccc2)c2ccc(OC(C)C)cc2)C(=O)CCl)cc1OC (centres undefined)	CTSL1 counter 36
O=C(Nc1cc(Cl)ccc1Cl)c1cc(-c2ccco2)on1	none
COc1ccccc1C(=O)NC(CCSC)C(=O)NNC(=O)C(C)Oc1ccccc1F (centres undefined)	none (no result: core dimer inh, CTSL1 counter)
CSc1ccccc1OCc1cc(C(=O)NCC(C)Oc2cccnc2)no1 (centres undefined)	none (no result: core dimer inh, PP1 inh, CTSL1 counter, PP5 inh)
O=C(O)C(=Cc1cccc([N+](=O)[O-])c1)c1ccccc1	none (no result: core dimer inh, PP1 inh, CTSL1 counter, PP5 inh)
Cc1ccccc1NCC(=O)N/N=C/c1ccc([N+](=O)[O-])cc1	none
Cc1ccc(NC2=C(Cl)C(=O)OC2OC(=O)c2ccco2)c(C)c1 (centres undefined)	CTSL1 counter 47.8
O=C(Nc1nc(-c2ccccn2)cs1)c1ccc([N+](=O)[O-])o1	none
Cc1cccc(C)c1N1C(=O)c2ccccc2NC(=O)C1C(=O)NCc1ccco1 (centres undefined)	none (no result: core dimer inh, NadD inh, PP1 inh, CTSL1 counter, PP5 inh)
Cc1ccc2c(c1)N(C)/C(=C/c1cccc[n+]1CCO)S2	Myeloid diff 2 active
COc1cc(CNc2ncnc3c2ncn3[C@H]2CN(CCc3ccccc3)C[C@@H](CO)O2)cc(OC)c1OC	none (no result: core dimer inh, PP1 inh, CTSL1 counter, PP5 inh)
CCSc1nnc(-c2sc3nnc(-c4ccccc4)c(-c4ccccc4)c3c2N)o1	Myeloid diff 2 active
Cc1ccc(OCc2ccccc2C)c([N+](=O)[O-])n1	Myeloid diff 2 active
CC(=O)N1CCCc2ccc(NS(=O)(=O)c3ccc(C)c(C)c3)cc21	Myeloid diff 2 active
O=C(Nc1cccc(Cl)c1Cl)C1CCCC1	none
C=CCc1cc(Cl)ccc1OCCn1ccnc1	Myeloid diff 2 active
COc1ccccc1CNc1nc(-c2cc(C)n(C)c2C)cs1	NadD inh 30 (no result: core dimer inh, PP1 inh, CTSL1 counter, PP5 inh)
O=C(c1cccc(F)c1)N1CCC2(CC1)NCCc1[nH]cnc12	Myeloid diff 2 active
Cc1ccc(C(=O)C[n+]2cccc3cc(C)ccc32)cc1	Myeloid diff 2 active
Cc1cc(NC(=O)CCC(=O)N(c2ccccc2C)C(C(=O)NC2CCCC2)c2ccccc2)no1 (centres undefined)	none
CCS(=O)(=O)N1N=C(c2ccc(NS(C)(=O)=O)cc2)CC1c1ccccc1 (centres undefined)	Myeloid diff 2 active
CN(C)S(=O)(=O)c1ccc(N2CCCC2)c(C(=O)NCC2CCCO2)c1 (centres undefined)	none
Cc1ccccc1C(=O)NC(CC(C)C)C(=O)OCc1cc(=O)n2cc(Br)ccc2n1 (centres undefined)	CTSL1 counter 27
C=CCN(C(=O)CSC1=NC(=O)CN1C(C)=O)c1nc(C)c(-c2ccccc2)s1	CTSL1 counter 19
Cc1cc2nc(-c3cccc(Cl)c3)c(Cc3cccc(Cl)c3)n2c(C)c1Br	none (no result: core dimer inh, PP1 inh, CTSL1 counter, PP5 inh)
O=C1C=C(c2ccccc2)CC(c2cccs2)C1n1cnc([N+](=O)[O-])c1 (centres undefined)	core dimer inh 47.3
O=c1[nH][nH]cc1C=Nc1ccc(Cl)cc1Cl	none
O=c1oc(-c2ccccc2)nc2sc3c(c12)CCC3	core dimer inh 59
O=C(N/N=C/c1coc2ccccc2c1=O)c1ccccc1	none
Cc1cc(C)n(-c2nc3ccccc3nc2N2CCC(C)CC2)n1	none
Cc1cccc(-n2c(=O)[nH]c3c(C(N)=O)nc(C(C)C)nc32)c1	CTSL1 counter 17
COc1ccc(C(=O)C2CCCN(C(=O)c3c4c(nn3C)CCCC4)C2)cc1F (centres undefined)	Myeloid diff 2 active
COc1cccc2cc(-c3nc4ccccc4o3)c(=O)oc12	Myeloid diff 2 active
O=C1Nc2ccccc2C1=Nc1ccc(F)cc1	none
NC(=O)C1CCN(c2nc(-c3ccc(F)cc3)cs2)CC1	Myeloid diff 2 active (no result: core dimer inh, CTSL1 counter)
CCOC(=O)C1C(=O)C=C(c2ccc([N+](=O)[O-])cc2)CC1c1ccccc1 (centres undefined)	none
C[C@]12CCC3C(CC[C@H]4CC(O)CC[C@]34C)C1CC/C2=N/O (some centres undefined)	none
O=C(O)c1ccc(NC2=C(N3CCOCC3)C(=O)c3ccccc3C2=O)cc1	CTSL1 counter 33.4
CN(C)c1cc[n+](CC[n+]2ccc(N(C)C)cc2)cc1	none
CC(NC(=O)CSc1nc2sc3c(c2c(=O)n1-c1ccccc1)CCCC3)c1ccccc1 (centres undefined)	NadD inh 33
NS(=O)(=O)c1ccc(NC(=O)COC(=O)c2ccc([N+](=O)[O-])s2)cc1	CTSL1 counter 68
CCOc1ccc(OC(=O)C(CCS(C)(=O)=O)N2C(=O)c3ccccc3C2=O)cc1 (centres undefined)	Myeloid diff 2 active
COCc1ccc(C(=O)NCC2(N3CCCCC3)CCCCC2)cc1	none
COc1ccc(CC(=O)NCC2(N3CCCCC3)CCCCC2)cc1	CTSL1 counter 29
